This note sets out measurements from ChEMBL document CHEMBL3808325, “Discovery and Optimization of Macrocyclic Quinoxaline-pyrrolo-dihydropiperidinones as Potent Pim-1/2 Kinase Inhibitors” (ACS Med Chem Lett, 2016).

The structures appear in SMILES notation. ≈ marks a conversion by molar mass, not a printed value.

The target of series [1] is Serine/threonine-protein kinase pim-2 (Homo sapiens, UniProt Q9P1W9). As to the kind of experiment: Inhibition of human full-length Pim2 expressed in Escherichia coli assessed as phosphorylation of biotinylated BAD peptide at Ser 112 preincubated for 30 mins followed by substrate addition measured after 1 hr by HTRF assay. In outline:
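Cell-free kinase assay using recombinant Pim-1 or Pim-2. Read-out is phosphorylation of a short BAD peptide sequence spanning Ser-112.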
(In general: In TR-FRET formats the signal depends on donor and acceptor labels being close together.)

Series [2] deals with Serine/threonine-protein kinase PIM (Homo sapiens, UniProt P11309+Q9P1W9+Q86V86). As to the kind of experiment: Inhibition of Pim1/2 in human KMS-12-BM cells assessed as phosphorylation of full-length BAD protein at Ser-112 incubated for 110 mins by flow cytometric analysis in presence of 20% FBS. Format: cell-based. The method, boiled down:
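Cell assay in KMS-12-BM, a multiple myeloma line with relatively high endogenous Pim-1/2. Pim-dependent phosphorylation of full-length endogenous BAD at Ser-112 measured.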
Background: In flow cytometry, cells or beads pass a laser one at a time.

Series [3] concerns the target Serine/threonine-protein kinase pim-1 (Homo sapiens, UniProt P11309). As to the kind of experiment: Inhibition of human full-length Pim1 expressed in Escherichia coli assessed as phosphorylation of biotinylated BAD peptide at Ser-112 preincubated for 30 mins followed by substrate addition measured after 1 hr by HTRF assay.
Series [4] can be described thus: Equilibrium solubility of compound in PBS by HPLC analysis. The format is physicochemical.
Series [5] in a line: Drug metabolism in rat liver microsomes assessed as compound turnover at 1 uM incubated for 30 mins. Format: ADME. The note with it: read-out: Drug metabolism. A general note: Liver microsomes are a subcellular fraction often used to study metabolism.
Series [6] in a line: Protein binding in rat assessed as as fraction unbound at 5 uM by rapid equilibrium dialysis method. The settings on record: plasma. The format is ADME.
A short description of series [7]: Volume of distribution at steady state in Sprague-Dawley rat at 2 mg/kg, iv. The format is ADME, organism-based. The note with it: in vivo, read-out: Vdss. In outline: (§1)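 Pharmacokinetics in male Sprague–Dawley rats. Clearance also expressed as a percentage of liver blood flow. Oral bioavailability determined.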
A short description of series [8]: Drug metabolism in human liver microsomes assessed as compound turnover at 1 uM incubated for 30 mins. The format is ADME. The settings on record: read-out: Drug metabolism.
Series [9] is described as follows: Oral bioavailability in Sprague-Dawley rat at 5 mg/kg. The note with it: in vivo. Format: ADME, organism-based. In outline:
as §1

The nature of series [10]: Clearance in Sprague-Dawley rat at 2 mg/kg, iv. The format is ADME, organism-based. The settings on record: in vivo. In outline: as §1
Series [11] can be described thus: Half life in Sprague-Dawley rat at 2 mg/kg, iv. The format is ADME, organism-based. The note with it: in vivo. The method, boiled down:
as §1

Series [12] in a line: Apparent permeability in pig LLC-PK1 cells at 5 uM. Format: ADME, cell-based, Sus scrofa.
The nature of series [13]: Clearance in Sprague-Dawley rat at 1 mg/kg, iv. The format is ADME, organism-based. The settings on record: in vivo. The method, boiled down:
as §1

A short description of series [14]: Half life in Sprague-Dawley rat at 1 mg/kg, iv. The format is ADME, organism-based. The note with it: in vivo. The method, boiled down:
as §1

Series [15] can be described thus: Volume of distribution at steady state in Sprague-Dawley rat at 1 mg/kg, iv. Format: ADME, organism-based. The settings on record: in vivo, read-out: Vdss. In outline: as §1

Sequence of Serine/threonine-protein kinase pim-1 (P11309 whole entry): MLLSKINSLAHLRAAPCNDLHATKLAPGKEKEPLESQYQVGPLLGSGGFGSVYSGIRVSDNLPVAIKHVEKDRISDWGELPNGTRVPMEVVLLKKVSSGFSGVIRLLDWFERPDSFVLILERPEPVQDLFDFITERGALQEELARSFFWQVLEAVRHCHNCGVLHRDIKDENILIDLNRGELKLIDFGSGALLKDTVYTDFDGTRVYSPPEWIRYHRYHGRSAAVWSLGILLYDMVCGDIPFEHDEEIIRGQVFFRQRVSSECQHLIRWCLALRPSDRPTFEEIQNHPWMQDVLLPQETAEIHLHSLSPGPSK
Sequence of Serine/threonine-protein kinase pim-2 (Q9P1W9 whole entry): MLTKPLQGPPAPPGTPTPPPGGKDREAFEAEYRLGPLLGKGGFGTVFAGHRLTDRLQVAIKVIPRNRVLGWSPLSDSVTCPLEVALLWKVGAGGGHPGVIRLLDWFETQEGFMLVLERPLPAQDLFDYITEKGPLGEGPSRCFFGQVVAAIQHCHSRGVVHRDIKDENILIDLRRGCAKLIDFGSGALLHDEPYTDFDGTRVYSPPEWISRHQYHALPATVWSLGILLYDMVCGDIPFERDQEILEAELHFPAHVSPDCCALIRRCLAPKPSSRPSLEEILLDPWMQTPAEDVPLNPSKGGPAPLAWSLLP

One may read the IC50 as the point on the concentration scale where inhibition reaches its midpoint. Turning to `Cc1nc2cccc3c2nc1NC/C=C\C[C@@H]1CNC(=O)c2cc-3[nH]c21`, the IC50 in [1] worked out at 1000 pM; in series [2], 370000 pM; in series [3], 2000 pM.
A word on the solubility (thermodynamic): it is solubility found after equilibrating the solid with the medium. Consider `Cc1nc2cccc3c2nc1NC/C=C\C[C@H]1CNC(=O)c2cc-3[nH]c21`, for which the figures for the IC50 in series [1], in series [2] and in series [3] were 70 pM, 21000 pM and 60 pM, respectively. The same molecule registered a thermodynamic solubility in series [4] of under 5 µM.
Regarding `Cc1nc2cccc3c2nc1N[C@H](C)/C=C/C[C@H]1CNC(=O)c2cc-3[nH]c21`, the IC50 in [1] is 50 pM; in series [2], 20000 pM; in series [3] it was 300 pM. This molecule also yielded a solubility (thermodynamic) in series [4] of under 5 µM.
The fraction unbound is free concentration divided by total concentration. As a reminder, the bioavailability is dose-corrected exposure relative to a reference, in per cent. For orientation: clearance means the rate of elimination divided by the concentration. For orientation: half-life means the time in which the quantity being followed falls by half. Higher therefore signals slow loss. As a reminder, the Papp is the rate of passage across a membrane or cell layer, normalised by area and donor concentration. On to `C/C1=C/C[C@H]2CNC(=O)c3cc([nH]c32)-c2cccc3nc(C)c(nc23)NC1`, for which the metabolised at 0.5 h, 1 µM in series [5] is 42%; in [8], 17%. Also, the IC50 in [1] was found to be 200 pM; in series [2], 14000 pM; in series [3], 400 pM. For the same molecule, the fraction unbound at 5 µM in [6] amounted to 0.016. The Vd in [7] was 1.8 L/kg. In series [9], the bioavailability turned out to be 17%. Further, the clearance in [10] was 15.8 mL/min/kg. This molecule yielded a solubility (thermodynamic) in series [4] of 23 µM (≈ 8.27 µg/mL). In [11], the half-life was 6.1 h. Besides, the Papp at 5 µM in [12] was 40 ×10⁻⁶ cm/s.
For `Cc1nc2cccc3c2nc1NCCCC[C@@H]1CNC(=O)c2cc-3[nH]c21`, the IC50 in series [1] was determined as 200 pM; in series [2] it was 100000 pM; in [3], 400 pM.
Regarding `Cc1nc2cccc3c2nc1NCCCC[C@H]1CNC(=O)c2cc-3[nH]c21`, the IC50 in [1] turned out to be 50 pM; in [2], 20000 pM; in series [3] it was 70 pM. Besides, in series [4], the thermodynamic solubility was 7 µM (≈ 2.43 µg/mL).
For the molecule `Cc1nc2cccc3c2nc1NC[C@H](C)CC[C@H]1CNC(=O)c2cc-3[nH]c21`, the half-maximal inhibitory concentration (IC50) in series [1] was 400 pM; in [2] it was 25000 pM; in [3], 500 pM. The same molecule came in with a solubility (thermodynamic) in series [4] of under 5 µM.
In series [13], `C/C1=C\C[C@H]2CNC(=O)c3cc([nH]c32)-c2cccc3nc(C)c(nc23)NC1` showed a clearance of 40 mL/min/kg. Moreover, the metabolised at 0.5 h, 1 µM in series [5] and in [8] was 45% in each case. Also, the IC50 came out at 80 pM in [1], 16000 pM in series [2] and 100 pM in series [3]. In addition, in series [6], the fraction unbound at 5 µM was found to be 0.0071. In series [9], this molecule registered a bioavailability of 35%. Besides, the half-life in series [14] is 2.8 h. Further, the solubility (thermodynamic) in series [4] is 27 µM (≈ 9.7 µg/mL). In series [15], the Vd turned out to be 3.1 L/kg. For the same molecule, the Papp at 5 µM in series [12] was 33 ×10⁻⁶ cm/s.
For the molecule `Cc1nc2cccc3c2nc1NC[C@@H](C)CC[C@H]1CNC(=O)c2cc-3[nH]c21`, the IC50 was 300 pM in [1], 37000 pM in series [2] and 300 pM in [3]. The same molecule displayed a solubility (thermodynamic) in [4] of under 5 µM.
As for `CCCCNc1nc2c(-c3cc4c([nH]3)CCNC4=O)cccc2nc1C`, the concentration for half-maximal inhibition (IC50) in series [1] is 2000 pM; in series [3], 3000 pM.
In the case of `Cc1nc2cccc3c2nc1NC/C=C/C[C@@H]1CNC(=O)c2cc-3[nH]c21`, the IC50 in [1] stood at 1000 pM; in series [2] it was 880000 pM; in series [3], 1000 pM.
Turning to `Cc1nc2cccc3c2nc1N[C@H](C)CCC[C@H]1CNC(=O)c2cc-3[nH]c21`, the IC50 in series [1] worked out at 200 pM; in [2], 37000 pM; in series [3] it was 100 pM. The same molecule had a thermodynamic solubility in series [4] of under 5 µM.
For the molecule `Cc1nc2cccc3c2nc1N[C@@H](C)CCC[C@H]1CNC(=O)c2cc-3[nH]c21`, the IC50 was 400 pM in [1], 40000 pM in [2] and 1000 pM in series [3]. The solubility (thermodynamic) in series [4] is under 5 µM.
On to `Cc1nc2cccc3c2nc1NC/C=C/C[C@H]1CNC(=O)c2cc-3[nH]c21`, for which the IC50 in series [1] was determined as 500 pM; in series [2] it was 106000 pM; in series [3] it was 1000 pM. In [4], the solubility (thermodynamic) was under 5 µM.
For the molecule `CCCNc1nc2c(-c3cc4c([nH]3)CCNC4=O)cccc2nc1C`, the IC50 in [1] came out at 2000 pM.
On to `Cc1nc2cccc3c2nc1N[C@@H](C)/C=C/C[C@H]1CNC(=O)c2cc-3[nH]c21`, for which the IC50 in series [1] amounted to 300 pM; in series [2] it was 26000 pM; in [3], 600 pM. Further, the thermodynamic solubility in series [4] was under 5 µM.
Consider `Cc1nc2cccc(-c3cc4c([nH]3)CCNC4=O)c2nc1Nc1ccccc1`, for which the IC50 in series [1] was found to be 2000 pM; in [2], 184000 pM; in series [3], 3000 pM.
